# Results: publication PMC8404148 (Endocrine-related cancer, 2021)
# Assays:
# 5097 PDX organoids = assay: Breast cancer PDX organoid growth, 5097 line; assay type: cell-based, human; conditions: 10 nM single agent, two weeks, vs vehicle
# MCF-7 cells = conditions: read-out: IC50 for suppressing MCF-7 cell growth, ref Wang et al. 2014; cited from earlier work
# 4013 PDX organoids = assay: Breast cancer PDX organoid growth, 4013 line; assay type: cell-based, human; conditions: SI-12 10 nM, BEZ235 2 nM, two weeks
# In short: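 Organoids derived from the 4013 PDX tumour, which came from a patient with triple-negative infiltrating ductal carcinoma. The tumour was passaged in mice eight times before use.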
smiles,measurement,setting,value
CCN1CCN(Cc2ccc(Nc3ncc(F)c(-c4cc(F)c5nc(C)n(C(C)C)c5c4)n3)nc2)CC1 [Abemaciclib],organoid numbers,5097 PDX organoids,reduced organoid numbers
C[C@]12CC[C@H](O)C[C@H]1CC[C@@H]1[C@@H]2CC[C@]2(C)[C@@H](c3ccc(=O)oc3)CC[C@]12O [bufalin],IC50,MCF-7 cells,3.2 nM
Cn1c(=O)n(-c2ccc(C(C)(C)C#N)cc2)c2c3cc(-c4cnc5ccccc5c4)ccc3ncc21 [BEZ235],"organoid formation, single compound",4013 PDX organoids,could repress organoid formation
